Data on 1 compound can be found in ChEMBL document CHEMBL1275600, “Prophylactic activity of intramuscular peramivir in mice infected with a recombinant influenza A/WSN/33 (H1N1) virus containing the H274Y neuraminidase mutation” (Antimicrob Agents Chemother, 2010).

The test system of data set [1] is Influenza A virus. The data set is described as follows: Antiviral activity against recombinant Influenza A/WSN/33 (H1N1) virus infected in BALB/c mouse assessed as survival of mouse at 45 mg/kg, im administered as single dose. In kind it is functional, organism-based. The arrangement: dose 45 mg/kg. The following applies: A/WSN/1933(H1N1). Summed up:
(§1)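 Male BALB/c mice, 6–8 weeks old and 20–25 g, were randomized by weight, 4 per cage, in groups of 12. Drug at 50 mg/ml in saline buffered to pH 3.0 was given by IM hip injection, first dose 1 h before challenge. Mice were infected intranasally under isoflurane with 8 × 10^3 PFU of cell-grown recombinant virus in 30 μl PBS. Mortality was recorded daily for 14 days.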

A short description of data set [2]: Cmax in mouse at 30 mg/kg, im administered as single dose and measured after 24 hrs. Particulars: in vivo. The arrangement: dose 30 mg/kg, route intramuscular. The class given is ADME, organism-based.
For data set [3], the system named is Mus musculus. The data set is described as follows: Toxicity against recombinant Influenza A/WSN/33 (H1N1) virus infected BALB/c mouse assessed as weight loss at 90 mg/kg, im administered as single dose and measured after 14 days. Details: dose 90 mg/kg, route intramuscular. Particulars: in vivo, 336 h. In kind it is organism-based. Put shortly:
(§2)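 Male BALB/c mice, groups of 12, received IM drug at 50 mg/ml in pH 3.0 buffered saline, starting 1 h before intranasal infection with 8 × 10^3 PFU of recombinant virus. Body weight was monitored daily for 14 days. Mean weight loss was compared across regimens by one-way ANOVA, with uninfected PBS-treated mice as reference.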

The test system of data set [4] is Mus musculus. The data set can be described thus: Toxicity against BALB/c mouse assessed as mortality at 45 mg/kg, im once daily for 5 days measured after 14 days. The following applies: in vivo, 336 h. Details: dose 45 mg/kg, route intramuscular. The class given is organism-based. Summed up:
(§3)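 Uninfected male BALB/c mice, 6 per group, received IM drug at 45 mg/kg once daily for 5 days, dissolved at 50 mg/ml in pH 3.0 buffered saline, or PBS. Body weight and mortality were monitored daily for 14 days.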

Data set [5] has as its system Mus musculus. The data set can be described thus: Toxicity against recombinant Influenza A/WSN/33 (H1N1) virus infected BALB/c mouse assessed as weight loss at 45 mg/kg, im administered as single dose and measured after 14 days. The class given is organism-based. Details: dose 45 mg/kg, route intramuscular. The following applies: in vivo, 336 h. Summed up: as §2
Data set [6] addresses Neuraminidase (Influenza A virus (strain A/Wilson-Smith/1933 H1N1) (Influenza A virus(strain A/WS/1933 H1N1))) (UniProt P03470). Particulars: Influenza A virus (A/WSN/1933(H1N1)); 10 mg/kg.
Data set [7] deals with Mus musculus. The data set can be described thus: Toxicity against BALB/c mouse assessed as weight loss in mouse at 45 mg/kg, im once daily for 5 days measured after 14 days. Details: dose 45 mg/kg, route intramuscular. In kind it is organism-based. Particulars: in vivo, 336 h. Put shortly: as §3
Data set [8] has as its system Influenza A virus. The data set is described as follows: Antiviral activity against Influenza A/WSN/33 (H1N1) virus infected in mouse assessed as survival rate at 10 mg/kg, po administered 4 days before viral challenge. In kind it is functional. Particulars: A/WSN/1933(H1N1).
For data set [9], the system named is Influenza A virus. The data set is described as follows: Antiviral activity against recombinant Influenza A/WSN/33 (H1N1) virus infected in BALB/c mouse assessed as survival of mouse at 45 mg/kg, im once daily for 5 days. In kind it is functional, organism-based. The arrangement: dose 45 mg/kg. The following applies: A/WSN/1933(H1N1). Put shortly: as §1
The nature of data set [10]: Cmax in mouse at 30 mg/kg, im administered as single dose and measured after 30 mins. The arrangement: dose 30 mg/kg, route intramuscular. The class given is ADME, organism-based. Particulars: in vivo.
The test system of data set [11] is Mus musculus. The data set is described as follows: Toxicity against recombinant Influenza A/WSN/33 (H1N1) virus infected BALB/c mouse assessed as weight loss at 45 mg/kg, im once daily for 5 days measured after 14 days. In kind it is organism-based. Details: dose 45 mg/kg, route intramuscular. Particulars: in vivo, 336 h. Summed up:
as §2

The target in data set [12] is Neuraminidase (Influenza A virus (strain A/Wilson-Smith/1933 H1N1) (Influenza A virus(strain A/WS/1933 H1N1))) (UniProt P03470). Particulars: Influenza A virus (A/WSN/1933(H1N1)); 2 to 20 mg/kg.
Sequence of Neuraminidase (Influenza A virus (strain A/Wilson-Smith/1933 H1N1) (Influenza A virus(strain A/WS/1933 H1N1))) (P03470 whole entry): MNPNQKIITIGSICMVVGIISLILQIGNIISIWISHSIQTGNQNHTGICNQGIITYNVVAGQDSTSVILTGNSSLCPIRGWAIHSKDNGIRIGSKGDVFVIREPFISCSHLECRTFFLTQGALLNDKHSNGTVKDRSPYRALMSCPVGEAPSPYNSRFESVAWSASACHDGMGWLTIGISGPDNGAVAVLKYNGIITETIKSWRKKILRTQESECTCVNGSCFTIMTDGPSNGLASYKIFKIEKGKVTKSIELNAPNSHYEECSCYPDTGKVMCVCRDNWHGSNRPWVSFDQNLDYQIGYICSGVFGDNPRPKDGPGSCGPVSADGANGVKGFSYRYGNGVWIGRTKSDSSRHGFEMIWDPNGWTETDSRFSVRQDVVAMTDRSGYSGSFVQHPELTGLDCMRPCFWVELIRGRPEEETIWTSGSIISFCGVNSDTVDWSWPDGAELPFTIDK
The test system of data set [13] is Influenza A virus. The data set is described as follows: Antiviral activity against recombinant Influenza A/WSN/33 (H1N1) virus infected in BALB/c mouse assessed as survival of mouse at 90 mg/kg, im administered as single dose. The class given is functional, organism-based. The arrangement: dose 90 mg/kg. The following applies: A/WSN/1933(H1N1). Put shortly:
as §1

Data set [14] concerns Influenza A virus. The data set is described as follows: Antiviral activity against Influenza A/WSN/33 (H1N1) virus infected in mouse assessed as survival rate at 10 mg/kg, im administered 4 days before viral challenge. The class given is functional. Particulars: A/WSN/1933(H1N1), route intramuscular.

Calls of active or inactive are those of the source. The rule behind the calls is not given here.

One may read the Cmax as the maximum level reached in the sampled fluid or tissue. Turning to `CCC(CC)[C@H](NC(C)=O)[C@@H]1[C@H](O)[C@@H](C(=O)O)C[C@H]1NC(=N)N` [PERAMIVIR ANHYDROUS], the result with Influenza A virus [1], in the data set with Influenza A virus [9] and in the data set with Influenza A virus [13] was Active. In addition, the figures for the maximum concentration (Cmax) in data set [2] and in data set [10] were 29.3 ng/mL and 17700 ng/mL, respectively. In addition, the Activity entry with Mus musculus [3], in the data set with Mus musculus [4], in the data set on Mus musculus [5], with Mus musculus [7] and in the data set with Mus musculus [11] was “Non-toxic” in each case. Also, the T1/2 in data set [6] was more than 24 h; in data set [12] it was 1.25 h. The survival at 10 mg/kg with Influenza A virus [8] amounted to 50%; with Influenza A virus [14], 100%.
